pEC50: −log10 of the molar value.
Columns and labels:
[1] = Tmax in Sprague-Dawley rat at 10 mg/kg, po administered daily for 7 days measured on day 1; assay type: ADME, organism-based; parameters: dose 10 mg/kg, route oral; details: in vivo
In short: (§1)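 Sprague-Dawley rats, 8–12 weeks old, dosed orally once daily for 7 days and not fasted. Blood taken at 0.5, 1, 2, 4, 12 and 24 h after dosing on days 1 and 7, one rat/sex/time point. Plasma deproteinized, analyte separated by mixed-mode HPLC and quantified by MS/MS, LOQ 1 ng/ml, values below LOQ set to zero. Noncompartmental analysis: Tmax read from plotted data, AUC by linear-log trapezoidal rule.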

Rattus norvegicus [2] = test: Toxicity in Sprague-Dawley rat assessed as change in erythrocyte morphology at 10 to 100 mg/kg, po administered daily for 7 days; assay type: organism-based; parameters: dose 10-100 mg/kg, route oral; details: in vivo, 168 h
[3] = Selectivity index, ratio of CC50 for human PBMC to EC50 for HIV1 clade B HT/92/599 isolate
In short: (§2)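 Fresh human PBMCs, seronegative for HIV and HBV, infected with HIV-1 clade B HT/92/599. Antiviral read-out by reverse transcriptase reduction; cytotoxicity by XTT staining. EC50, CC50 and CC50/EC50 taken from data plots, given as mean ± standard deviation of triplicate determinations.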

Rattus norvegicus [4] = test: Toxicity in Sprague-Dawley rat assessed as change in clinical chemistry parameters at 10 to 100 mg/kg, po administered daily for 7 days; assay type: organism-based; parameters: dose 10-100 mg/kg, route oral; details: in vivo, 168 h
In short: (§3)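 Sprague-Dawley rats (3/sex/group), 8–12 weeks old, given vehicle or 10, 30 or 100 mg/kg/day orally once daily for 7 days. Serum biochemistry, hematology and urinalysis done at day 7. At necropsy, control and high-dose rats examined grossly, organs weighed, and all tissues processed for histopathology.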

[5] = Tmax in Sprague-Dawley rat at 100 mg/kg, po administered daily for 7 days measured on day 1; assay type: ADME, organism-based; parameters: dose 100 mg/kg, route oral; details: in vivo; in short: as §1
Rattus norvegicus [6] = test: Toxicity in Sprague-Dawley rat assessed as change in food consumption at 10 to 100 mg/kg, po administered daily for 7 days; assay type: organism-based; parameters: dose 10-100 mg/kg, route oral; details: in vivo, 168 h
In short: (§4)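 Sprague-Dawley rats (3/sex/group), 8–12 weeks old, given vehicle or 10, 30 or 100 mg/kg/day orally once daily for 7 days. Mortality, morbidity, clinical observations, body weight and food consumption recorded daily.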

[7] = Elimination half life in Sprague-Dawley rat at 100 mg/kg, po administered daily for 7 days measured on day 7; assay type: ADME, organism-based; parameters: dose 100 mg/kg, route oral; details: in vivo, read-out: beta t1/2 (converted)
In short: (§5)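 Oral once daily for 7 days, vehicle or 10, 30 or 100 mg/kg/day, Sprague-Dawley rats 8-12 weeks old, not fasted. Plasma sampled 0.5, 1, 2, 4, 12, 24 h after dosing on days 1 and 7 (1 rat/sex/time point). CMX157 and tenofovir measured by HPLC-MS/MS, LOQ 1 ng/ml (values below set to zero). Noncompartmental analysis; Cmax/Tmax by direct observation, AUC by linear-log trapezoidal rule.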

Rattus norvegicus [8] = test: Toxicity in Sprague-Dawley rat assessed as change in urinalysis parameters at 10 to 100 mg/kg, po administered daily for 7 days; assay type: organism-based; parameters: dose 10-100 mg/kg, route oral; details: in vivo, 168 h; in short: as §3
[9] = Tmax in Sprague-Dawley rat at 30 mg/kg, po administered daily for 7 days measured on day 7; assay type: ADME, organism-based; parameters: dose 30 mg/kg, route oral; details: in vivo; in short: as §1
[10] = Selectivity index, ratio of CC50 for human MT2 cells to EC50 for HIV1 LAI; assay type: toxicity, cell-based; details: read-out: Ratio CC50/EC50
[11] = test system: Human immunodeficiency virus 1; test: Antiviral activity against HIV1 LAI in human MT2 cells assessed as inhibition of p24 antigen production by ELISA; assay type: functional, organism-based; details: Human immunodeficiency virus 1, LAI
In short: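 MT-2 cells in RPMI 1640 with 10% FBS and 10 mM HEPES, infected with HIV-1 LAI at MOI 0.001 TCID50/cell. Incubated with threefold serial dilutions, three wells per dilution. EC50 taken as the concentration inhibiting p24 antigen production by 50%.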

[12] = test system: Human immunodeficiency virus 1; test: Antiviral activity against HIV1 clade B HT/92/599 isolate in human PBMC assessed as reduction in reverse transcriptase; assay type: functional, organism-based; details: Human immunodeficiency virus 1, clade B; in short: as §2
[13] = Tmax in Sprague-Dawley rat at 30 mg/kg, po administered daily for 7 days measured on day 1; assay type: ADME, organism-based; parameters: dose 30 mg/kg, route oral; details: in vivo; in short: as §1
Rattus norvegicus [14] = test: Toxicity in Sprague-Dawley rat assessed as hematological changes at 10 to 100 mg/kg, po administered daily for 7 days; assay type: organism-based; parameters: dose 10-100 mg/kg, route oral; details: in vivo, 168 h; in short: as §3
Rattus norvegicus [15] = test: Toxicity in Sprague-Dawley rat assessed as change in organ weight at 10 to 100 mg/kg, po administered daily for 7 days; assay type: organism-based; parameters: dose 10-100 mg/kg, route oral; details: in vivo, 168 h; in short: as §3
[16] = AUC (0 to 24 hrs) in Sprague-Dawley rat at 30 mg/kg, po administered daily for 7 days measured on day 1; assay type: ADME, organism-based; parameters: time < 24 hr, dose 30 mg/kg, route oral; details: plasma; in short: as §1
[17] = Tmax in Sprague-Dawley rat at 10 mg/kg, po administered daily for 7 days measured on day 7; assay type: ADME, organism-based; parameters: dose 10 mg/kg, route oral; details: in vivo; in short: as §1
[18] = AUC (0 to 24 hrs) in Sprague-Dawley rat at 100 mg/kg, po administered daily for 7 days measured on day 7; assay type: ADME, organism-based; parameters: time < 24 hr, dose 100 mg/kg, route oral; details: plasma; in short: as §5
[19] = Cytotoxicity against human PBMC by XTT assay; assay type: cell-based; in short: as §2
[20] = Selectivity index, ratio of CC50 for human HepG2 cells to EC50 for HBV
Rattus norvegicus [21] = test: Toxicity in Sprague-Dawley rat assessed as microscopic lesions at 10 to 100 mg/kg, po administered daily for 7 days; assay type: organism-based; parameters: dose 10-100 mg/kg, route oral; details: in vivo, 168 h; in short: as §3
Hepatitis B virus [22] = test: Antiviral activity against HBV in human HepG2(2.2.15) cells assessed as viral DNA levels treated for 9 days measured after 24 hrs; assay type: functional, organism-based
In short: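 Confluent 2.2.15 cells in RPMI 1640 with 2% FBS, given nine consecutive daily doses with daily medium change (six cultures per concentration on two replicate plates). HBV DNA quantified by blot hybridization 24 h after the last treatment.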

[23] = AUC (0 to 24 hrs) in Sprague-Dawley rat at 10 mg/kg, po administered daily for 7 days measured on day 7; assay type: ADME, organism-based; parameters: time < 24 hr, dose 10 mg/kg, route oral; details: plasma; in short: as §5
Rattus norvegicus [24] = test: Toxicity in Sprague-Dawley rat assessed as change in body weight at 10 to 100 mg/kg, po administered daily for 7 days; assay type: organism-based; parameters: dose 10-100 mg/kg, route oral; details: in vivo, 168 h; in short: as §4
[25] = Tmax in Sprague-Dawley rat at 100 mg/kg, po administered daily for 7 days measured on day 7; assay type: ADME, organism-based; parameters: dose 100 mg/kg, route oral; details: in vivo; in short: as §1
Hepatitis B virus [26] = test: Antiviral activity against HBV in human HepAD38 cells assessed as intracellular viral DNA levels treated for 3 days measured on day 6 […] by RT-PCR; assay type: functional, organism-based
In short: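 HepAD38 cells seeded at 5 x 10^5/well, grown 2-3 days with 0.3 µg/ml tetracycline, then induced by PBS wash and tetracycline/G418-free medium with or without compound at 37°C, 5% CO2. Medium changed after 3 days. Intracellular HBV DNA measured on day 6 postinduction by TaqMan real-time PCR against a plasmid standard curve, given as % of mock.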

Rattus norvegicus [27] = test: Toxicity in Sprague-Dawley rat assessed as ophthalmological changes at 10 to 100 mg/kg, po administered daily for 7 days; assay type: organism-based; parameters: dose 10-100 mg/kg, route oral; details: in vivo, 168 h
Rattus norvegicus [28] = test: Toxicity in Sprague-Dawley rat assessed as mortality at 10 to 100 mg/kg, po administered daily for 7 days; assay type: organism-based; parameters: dose 10-100 mg/kg, route oral; details: in vivo, 168 h; in short: as §4
Rattus norvegicus [29] = test: Toxicity in Sprague-Dawley rat assessed as change in gross necroscopy at 10 to 100 mg/kg, po administered daily for 7 days; assay type: organism-based; parameters: dose 10-100 mg/kg, route oral; details: in vivo, 168 h; in short: as §3
[30] = AUC (0 to 24 hrs) in Sprague-Dawley rat at 10 mg/kg, po administered daily for 7 days measured on day 1; assay type: ADME, organism-based; parameters: time < 24 hr, dose 10 mg/kg, route oral; details: plasma; in short: as §1
Rattus norvegicus [31] = test: Toxicity in Sprague-Dawley rat assessed as change in coagulation parameters at 10 to 100 mg/kg, po administered daily for 7 days; assay type: organism-based; parameters: dose 10-100 mg/kg, route oral; details: in vivo, 168 h
[32] = Elimination half life in Sprague-Dawley rat at 100 mg/kg, po administered daily for 7 days measured on day 1; assay type: ADME, organism-based; parameters: dose 100 mg/kg, route oral; details: in vivo, read-out: beta t1/2 (converted); in short: as §5
[33] = Selectivity index, ratio of CC50 for human HepG2(2.2.15) cells to EC50 for HBV
[34] = AUC (0 to 24 hrs) in Sprague-Dawley rat at 100 mg/kg, po administered daily for 7 days measured on day 1; assay type: ADME, organism-based; parameters: time < 24 hr, dose 100 mg/kg, route oral; details: plasma; in short: as §1
HepG2 = test: Cytotoxicity against human HepG2 cells by MTS assay; assay type: cell-based; details: Homo sapiens, HepG2
In short: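 Exponentially growing HepG2 cells (parent hepatoma line); cytostatic effect measured by MTS method.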

[35] = Cytotoxicity against human MT2 cells; assay type: cell-based
In short: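 MT-2 cells in RPMI 1640 with 10% FBS and 10 mM HEPES, exposed to threefold serial drug dilutions. CC50 calculated from cell counts and viability.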

[36] = AUC (0 to 24 hrs) in Sprague-Dawley rat at 30 mg/kg, po administered daily for 7 days measured on day 7; assay type: ADME, organism-based; parameters: time < 24 hr, dose 30 mg/kg, route oral; details: plasma; in short: as §5
[37] = Cytotoxicity against human HepG2(2.2.15) cells after 24 hrs by neutral red uptake assay; assay type: cell-based; details: Homo sapiens, HepG2 2.2.15, 24 h
In short: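 Confluent 2.2.15 cells given nine daily treatments. Neutral red uptake read by absorbance of internalized dye 24 h after the last treatment, three cultures per concentration.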

CCCCCCCCCCCCCCCCOCCCOP(=O)(O)CO[C@H](C)Cn1cnc2c(N)ncnc21 [TENOFOVIR EXALIDEX]
Tmax [1]: 0.5 h
Activity (Rattus norvegicus [2]): Non-toxic
Ratio CC50/EC50 [3]: 12000
Activity (Rattus norvegicus [4]): Non-toxic
Tmax [5]: 2 h
Activity (Rattus norvegicus [6]): Non-toxic
half-life [7]: 1.6 h
Activity (Rattus norvegicus [8]): Non-toxic
Tmax [9]: 1 h
selectivity ratio [10]: > 5.4e+06
pEC50 [11]: > 11.00
pEC50 [12]: 7.92
Tmax [13]: 2 h
Activity (Rattus norvegicus [14]): Non-toxic
Activity (Rattus norvegicus [15]): Non-toxic
AUC(0-t) at 24 h [16]: 1830 ng·h/mL
Tmax [17]: 0.5 h
AUC at 24 h [18]: 8410 ng·h/mL
CC50 [19]: 144000 nM
Ratio CC50/EC50 [20]: 38.4
Activity (Rattus norvegicus [21]): Non-toxic
pEC50 (Hepatitis B virus [22]): 5.80
AUC at 24 h [23]: 435 ng·h/mL
Activity (Rattus norvegicus [24]): Non-toxic
Tmax [25]: 2 h
pEC50 (Hepatitis B virus [26]): 6.31
Activity (Rattus norvegicus [27]): Non-toxic
Activity (Rattus norvegicus [28]): Non-toxic
Activity (Rattus norvegicus [29]): Non-toxic
AUC(0-t) at 24 h [30]: 442 ng·h/mL
Activity (Rattus norvegicus [31]): Non-toxic
half-life [32]: 2.5 h
Ratio CC50/EC50 [33]: >187.5
AUC(0-t) at 24 h [34]: 5410 ng·h/mL
pEC50 (HepG2): < 4.73
CC50 [35]: 54000 nM
AUC at 24 h [36]: 1540 ng·h/mL
pEC50 [37]: < 3.52
